≈ marks a conversion by molar mass, not a printed value. Calls of active or inactive are those of the source. The calls are words filed in the database; no cut-off is given here.
Tests used:
Escherichia coli [1] = assay: Antibacterial activity against Escherichia coli NKE159 harboring deletion mutation in acrB, cpxAR protein and plasmid expressing nlpE gene; type: functional
Escherichia coli [2] = assay: Antibacterial activity against Escherichia coli NKE161 harboring deletion mutation in acrB protein, vector expressing tolC gene and plasmid expressing nlpE gene; type: functional
Escherichia coli [3] = assay: Antibacterial activity against Escherichia coli NKE126 harboring deletion mutation in acrB and acrD protein; type: functional
Escherichia coli [4] = assay: Antibacterial activity against Escherichia coli NKE1367 harboring deletion mutation in acrB, mdtABC protein and plasmid expressing nlpE gene; type: functional
Escherichia coli [5] = assay: Antibacterial activity against Escherichia coli NKE1359 harboring deletion mutation in acrB protein and plasmid expressing BADnlpE gene in presence of increasing concentration of arabinose; type: functional, organism-based
Outline: (§1)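 ΔacrB host carrying empty pBAD33 or pBAD33 with nlpE under the arabinose-inducible PBAD promoter. MICs of oxacillin, cloxacillin, nafcillin, cefamandole, aztreonam, novobiocin, deoxycholate and kanamycin were measured with arabinose at several concentrations from 0 to 10,000 μM. Each MIC determination was repeated at least three times.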

Escherichia coli [6] = assay: Antibacterial activity against Escherichia coli NKE156 harboring deletion mutation in acrB protein and vector expressing acrD gene; type: functional
Escherichia coli [7] = assay: Antibacterial activity against Escherichia coli NKE158 harboring deletion mutation in acrB protein and vector expressing cpxAR gene; type: functional
Escherichia coli [8] = assay: Antibacterial activity against Escherichia coli NKE160 harboring deletion mutation in acrB protein and vector expressing tolC gene; type: functional
Escherichia coli [9] = assay: Antibacterial activity against Escherichia coli NKE1369 harboring deletion mutation in acrB, acrD, mdtABC protein and plasmid expressing nlpE gene; type: functional
Escherichia coli [10] = assay: Antibacterial activity against Escherichia coli NKE1316 harboring deletion mutation in acrB, acrD and mdtABC protein; type: functional
Escherichia coli [11] = assay: Antibacterial activity against Escherichia coli NKE1368 harboring deletion mutation in acrB, acrD and mdtABC genes and carrying empty pHSG398 vector
Escherichia coli [12] = assay: Antibacterial activity against Escherichia coli NKE1366 harboring deletion mutation in acrB and vector expressing mdtABC gene; type: functional
Escherichia coli [13] = assay: Antibacterial activity against Escherichia coli NKE127 harboring deletion mutation in acrB and cpxAR protein; type: functional
Escherichia coli [14] = assay: Antibacterial activity against Escherichia coli NKE96 harboring deletion mutation in acrB protein; type: functional
Escherichia coli [15] = assay: Antibacterial activity against Escherichia coli NKE154 harboring vector expressing acrB deletion mutant; type: functional
Escherichia coli [16] = assay: Antibacterial activity against Escherichia coli NKE155 harboring deletion mutation in acrB protein and plasmid expressing nlpE gene; type: functional
Escherichia coli [17] = assay: Antibacterial activity against Escherichia coli NKE128 harboring deletion mutation in acrB and tolC protein; type: functional
Escherichia coli [18] = assay: Antibacterial activity against Escherichia coli NKE1355 harboring deletion mutation in acrB protein and plasmid expressing BAD gene in presence of increasing concentration of arabinose; type: functional, organism-based; outline: as §1
Escherichia coli [19] = assay: Antibacterial activity against Escherichia coli NKE157 harboring deletion mutation in acrB, acrD protein and plasmid expressing nlpE gene; type: functional
Escherichia coli [20] = assay: Antibacterial activity against Escherichia coli NKE1365 harboring deletion mutation in acrB and mdtABC protein; type: functional

| SMILES | MIC (Escherichia coli [1]) [µg/mL] | MIC (Escherichia coli [2]) [µg/mL] | MIC (Escherichia coli [3]) [µg/mL] | MIC (Escherichia coli [4]) [µg/mL] | Activity (Escherichia coli [5]) | MIC (Escherichia coli [6]) [µg/mL] | MIC (Escherichia coli [7]) [µg/mL] | MIC (Escherichia coli [8]) [µg/mL] | MIC (Escherichia coli [9]) [µg/mL] | MIC (Escherichia coli [10]) [µg/mL] | MIC (Escherichia coli [11]) [µg/mL] | MIC (Escherichia coli [12]) [µg/mL] | MIC (Escherichia coli [13]) [µg/mL] | MIC (Escherichia coli [14]) [µg/mL] | MIC (Escherichia coli [15]) [µg/mL] | MIC (Escherichia coli [16]) [µg/mL] | MIC (Escherichia coli [17]) [µg/mL] | Activity (Escherichia coli [18]) | MIC (Escherichia coli [19]) [µg/mL] | MIC (Escherichia coli [20]) [µg/mL] |
| --- | --- | --- | --- | --- | --- | --- | --- | --- | --- | --- | --- | --- | --- | --- | --- | --- | --- | --- | --- | --- |
| C[C@H]1[C@H](NC(=O)/C(=N\OC(C)(C)C(=O)O)c2csc(N)n2)C(=O)N1S(=O)(=O)O [AZTREONAM] | 0.063 (≈ 0.145 µM) | 0.063 (≈ 0.145 µM) | 0.063 (≈ 0.145 µM) | 0.25 (≈ 0.574 µM) | inactive | 0.063 (≈ 0.145 µM) | 0.063 (≈ 0.145 µM) | 0.063 (≈ 0.145 µM) | 0.063 (≈ 0.145 µM) | 0.063 (≈ 0.145 µM) | 0.063 (≈ 0.145 µM) | 0.063 (≈ 0.145 µM) | 0.063 (≈ 0.145 µM) | 0.063 (≈ 0.145 µM) | 0.063 (≈ 0.145 µM) | 0.25 (≈ 0.574 µM) | 0.063 (≈ 0.145 µM) | Active | 0.063 (≈ 0.145 µM) | 0.063 (≈ 0.145 µM) |
| CC1(C)S[C@@H]2[C@H](NC(=O)C(C(=O)O)c3ccccc3)C(=O)N2[C@H]1C(=O)O (some centres undefined) [CARBENICILLIN] | 1 (≈ 2.64 µM) | 1 (≈ 2.64 µM) | 1 (≈ 2.64 µM) | 4 (≈ 10.6 µM) |  | 1 (≈ 2.64 µM) | 1 (≈ 2.64 µM) | 1 (≈ 2.64 µM) | 1 (≈ 2.64 µM) | 1 (≈ 2.64 µM) | 1 (≈ 2.64 µM) | 1 (≈ 2.64 µM) | 1 (≈ 2.64 µM) | 1 (≈ 2.64 µM) | 1 (≈ 2.64 µM) | 8 (≈ 21.1 µM) | 1 (≈ 2.64 µM) |  | 2 (≈ 5.29 µM) | 1 (≈ 2.64 µM) |
| NC(=O)OC[C@@H]1[C@H](NC(=O)/C(=N\OCC(=O)O)c2csc(N)n2)C(=O)N1S(=O)(=O)O [CARUMONAM] | 0.031 (≈ 0.0665 µM) | 0.031 (≈ 0.0665 µM) | 0.031 (≈ 0.0665 µM) | 0.13 (≈ 0.279 µM) |  | 0.031 (≈ 0.0665 µM) | 0.031 (≈ 0.0665 µM) | 0.031 (≈ 0.0665 µM) | 0.031 (≈ 0.0665 µM) | 0.031 (≈ 0.0665 µM) | 0.031 (≈ 0.0665 µM) | 0.031 (≈ 0.0665 µM) | 0.031 (≈ 0.0665 µM) | 0.031 (≈ 0.0665 µM) | 0.031 (≈ 0.0665 µM) | 0.25 (≈ 0.536 µM) | 0.031 (≈ 0.0665 µM) |  | 0.063 (≈ 0.135 µM) | 0.031 (≈ 0.0665 µM) |
| Cn1nnnc1SCC1=C(C(=O)O)N2C(=O)[C@@H](NC(=O)[C@H](O)c3ccccc3)[C@H]2SC1 [CEFAMANDOLE] | 0.063 (≈ 0.136 µM) | 0.063 (≈ 0.136 µM) | 0.063 (≈ 0.136 µM) | 0.13 (≈ 0.281 µM) | inactive | 0.063 (≈ 0.136 µM) | 0.063 (≈ 0.136 µM) | 0.063 (≈ 0.136 µM) | 0.063 (≈ 0.136 µM) | 0.063 (≈ 0.136 µM) | 0.063 (≈ 0.136 µM) | 0.063 (≈ 0.136 µM) | 0.063 (≈ 0.136 µM) | 0.063 (≈ 0.136 µM) | 0.063 (≈ 0.136 µM) | 0.25 (≈ 0.541 µM) | 0.063 (≈ 0.136 µM) | Active | 0.13 (≈ 0.281 µM) | 0.063 (≈ 0.136 µM) |
| Cc1onc(-c2ccccc2Cl)c1C(=O)N[C@@H]1C(=O)N2[C@@H]1SC(C)(C)[C@@H]2C(=O)O [CLOXACILLIN] | 1 (≈ 2.29 µM) | 0.25 (≈ 0.574 µM) | 1 (≈ 2.29 µM) | 4 (≈ 9.18 µM) | inactive | 1 (≈ 2.29 µM) | 1 (≈ 2.29 µM) | 0.25 (≈ 0.574 µM) | 0.5 (≈ 1.15 µM) | 0.5 (≈ 1.15 µM) | 0.5 (≈ 1.15 µM) | 1 (≈ 2.29 µM) | 1 (≈ 2.29 µM) | 1 (≈ 2.29 µM) | 1 (≈ 2.29 µM) | 16 (≈ 36.7 µM) | 0.25 (≈ 0.574 µM) | Active | 2 (≈ 4.59 µM) | 1 (≈ 2.29 µM) |
| C[C@H](CCC(=O)O)[C@H]1CC[C@H]2[C@@H]3CC[C@@H]4C[C@H](O)CC[C@]4(C)[C@H]3C[C@H](O)[C@]12C [DEOXYCHOLIC ACID] | 2500 (≈ 6370 µM) | 156 (≈ 397 µM) | 5000 (≈ 12700 µM) | 10000 (≈ 25500 µM) | inactive | 5000 (≈ 12700 µM) | 2500 (≈ 6370 µM) | 156 (≈ 397 µM) | 2500 (≈ 6370 µM) | 2500 (≈ 6370 µM) | 2500 (≈ 6370 µM) | 5000 (≈ 12700 µM) | 2500 (≈ 6370 µM) | 5000 (≈ 12700 µM) | 5000 (≈ 12700 µM) | 40000 (≈ 102000 µM) | 156 (≈ 397 µM) | Active | 10000 (≈ 25500 µM) | 5000 (≈ 12700 µM) |
| NC[C@H]1O[C@H](O[C@H]2[C@H](O)[C@@H](O[C@H]3O[C@H](CO)[C@@H](O)[C@H](N)[C@H]3O)[C@H](N)C[C@@H]2N)[C@H](O)[C@@H](O)[C@@H]1O [KANAMYCIN] | 1 (≈ 2.06 µM) | 2 (≈ 4.13 µM) | 2 (≈ 4.13 µM) | 8 (≈ 16.5 µM) | inactive | 2 (≈ 4.13 µM) | 1 (≈ 2.06 µM) | 1 (≈ 2.06 µM) | 4 (≈ 8.26 µM) | 2 (≈ 4.13 µM) | 2 (≈ 4.13 µM) | 2 (≈ 4.13 µM) | 1 (≈ 2.06 µM) | 2 (≈ 4.13 µM) | 2 (≈ 4.13 µM) | 8 (≈ 16.5 µM) | 1 (≈ 2.06 µM) | Active | 4 (≈ 8.26 µM) | 2 (≈ 4.13 µM) |
| CCOc1ccc2ccccc2c1C(=O)N[C@@H]1C(=O)N2[C@@H]1SC(C)(C)[C@@H]2C(=O)O [NAFCILLIN] | 1 (≈ 2.41 µM) | 1 (≈ 2.41 µM) | 1 (≈ 2.41 µM) | 4 (≈ 9.65 µM) | inactive | 1 (≈ 2.41 µM) | 1 (≈ 2.41 µM) | 1 (≈ 2.41 µM) | 1 (≈ 2.41 µM) | 1 (≈ 2.41 µM) | 1 (≈ 2.41 µM) | 1 (≈ 2.41 µM) | 1 (≈ 2.41 µM) | 2 (≈ 4.83 µM) | 2 (≈ 4.83 µM) | 16 (≈ 38.6 µM) | 1 (≈ 2.41 µM) | Active | 4 (≈ 9.65 µM) | 1 (≈ 2.41 µM) |
| CO[C@@H]1[C@@H](OC(N)=O)[C@@H](O)[C@H](Oc2ccc3c(O)c(NC(=O)c4ccc(O)c(CC=C(C)C)c4)c(=O)oc3c2C)OC1(C)C [NOVOBIOCIN] | 4 (≈ 6.53 µM) | 2 (≈ 3.26 µM) | 4 (≈ 6.53 µM) | 8 (≈ 13.1 µM) | inactive | 4 (≈ 6.53 µM) | 4 (≈ 6.53 µM) | 2 (≈ 3.26 µM) | 2 (≈ 3.26 µM) | 2 (≈ 3.26 µM) | 2 (≈ 3.26 µM) | 4 (≈ 6.53 µM) | 4 (≈ 6.53 µM) | 4 (≈ 6.53 µM) | 4 (≈ 6.53 µM) | 16 (≈ 26.1 µM) | 2 (≈ 3.26 µM) | Active | 8 (≈ 13.1 µM) | 4 (≈ 6.53 µM) |
| Cc1onc(-c2ccccc2)c1C(=O)N[C@@H]1C(=O)N2[C@@H]1SC(C)(C)[C@@H]2C(=O)O [OXACILLIN] | 0.5 (≈ 1.25 µM) | 0.5 (≈ 1.25 µM) | 0.5 (≈ 1.25 µM) | 4 (≈ 9.96 µM) | inactive | 0.5 (≈ 1.25 µM) | 0.5 (≈ 1.25 µM) | 0.5 (≈ 1.25 µM) | 0.5 (≈ 1.25 µM) | 0.5 (≈ 1.25 µM) | 0.5 (≈ 1.25 µM) | 1 (≈ 2.49 µM) | 0.5 (≈ 1.25 µM) | 1 (≈ 2.49 µM) | 1 (≈ 2.49 µM) | 8 (≈ 19.9 µM) | 0.5 (≈ 1.25 µM) | Active | 2 (≈ 4.98 µM) | 1 (≈ 2.49 µM) |
| CC1(C)S[C@@H]2[C@H](NC(=O)C(c3ccccc3)S(=O)(=O)O)C(=O)N2[C@H]1C(=O)O (some centres undefined) [SULBENICILLIN] | 1 (≈ 2.41 µM) | 1 (≈ 2.41 µM) | 1 (≈ 2.41 µM) | 8 (≈ 19.3 µM) |  | 1 (≈ 2.41 µM) | 1 (≈ 2.41 µM) | 1 (≈ 2.41 µM) | 1 (≈ 2.41 µM) | 1 (≈ 2.41 µM) | 1 (≈ 2.41 µM) | 2 (≈ 4.83 µM) | 1 (≈ 2.41 µM) | 2 (≈ 4.83 µM) | 2 (≈ 4.83 µM) | 16 (≈ 38.6 µM) | 1 (≈ 2.41 µM) |  | 2 (≈ 4.83 µM) | 2 (≈ 4.83 µM) |

— ChEMBL document CHEMBL1255456, “Effect of NlpE overproduction on multidrug resistance in Escherichia coli” (2010)
